From ChEMBL document CHEMBL1157714, “Synthesis, anti-HIV and anti-oxidant activities of caffeoyl 5,6-anhydroquinic acid derivatives” (Bioorg Med Chem, 2010) come the findings set out here.

Each structure is given as a SMILES string. ≈ marks a conversion by molar mass, not a printed value. A value given as a limit tells only on which side of the number the result lay.

One data set deals with MT4. Put plainly: Cytotoxicity against human MT4 cells after 5 days. Type of data set: cell-based. The following applies: mt4, 120 h. In outline: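 Over a 5-day culture in RPMI-1640 with graded compound concentrations, MT-4 cell growth was checked by optical microscopy. The cytotoxic concentration (CC) was the concentration that reduced MT-4 viability.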
For data set [1], the system named is Radical scavenging activity. Put plainly: Antioxidant activity assessed as DPPH radical scavenging activity. Type of data set: functional. In a few lines:
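Each well held 10 µl compound in DMSO plus 190 µl of 0.1 mM DPPH in ethanol. After 20 min at rt, absorbance was read at 540 nm. Effective rate % was computed, each compound was tested at 4 concentrations, and EC50 was derived from a plot of effective rate % against concentration.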
(In general: The DPPH test is a chemical assay of radical scavenging.)

Data set [2] is described as follows: Antioxidant activity assessed as SOD-like activity by WST1 assay. Type of data set: functional. In a few lines: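 SOD Assay Kit-WST in 96-well plates. Compound in DMSO was mixed with WST working solution, and the reaction was started with xanthine oxidase. After 20 min at 37 °C, absorbance was read at 450 nm. Inhibition % was corrected with three blanks (DMSO, no enzyme, DMSO plus buffer). Four concentrations were tested, and IC50 was taken from the inhibition-concentration plot.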
(Tetrazolium dyes change colour on reduction, which living cells bring about.)

The subject of data set [3] is Human immunodeficiency virus 1. Put plainly: Antiviral activity against HIV1 3B infected in human MT4 cells after 5 days. Type of data set: functional. In a few lines:
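MT-4 cells were infected 1 h with HIV-1 (HTLV-IIIB) at TCID50 0.001/cell, resuspended at 1 × 10⁵ cells/ml in RPMI-1640, and cultured 5 days with graded compound concentrations. Infected and uninfected controls had no compound. On day 5, the concentration fully preventing the virus-induced cytopathic effect was read by optical microscopy.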

Regarding `CC1(C)OC(=O)[C@@]2(C=C[C@@H](O)[C@H](O)C2)O1`, the CC100 in the data set on MT4 is over 100 µg/mL. Further, the half-maximal effective concentration (EC50) (commonly the concentration needed to bring the measured effect to its halfway point) in data set [1] is over 50 µg/mL. For the same molecule, the concentration for half-maximal inhibition (IC50) (commonly the concentration that inhibits the measured activity by half) in data set [2] was over 100 µg/mL.
`O=C(/C=C/c1ccc(O)c(O)c1)O[C@@H]1C=C[C@@](O)(C(=O)O)C[C@H]1OC(=O)/C=C/c1ccc(O)c(O)c1` showed a CC100 in the data set on MT4 of over 25 µg/mL. Moreover, the 50% effective concentration (EC50) in data set [1] worked out at 11 µg/mL (≈ 22.1 µM). The IC50 in data set [2] came to 1.9 µg/mL (≈ 3.81 µM). In data set [3], this molecule yielded an IC100 of 6.25 µg/mL.
Take `O=C(/C=C/c1ccc(O)c(O)c1)O[C@@H]1C=C[C@@](O)(C(=O)O)C[C@H]1O`: the CC100 in the data set on MT4 is over 25 µg/mL. The EC50 in data set [1] worked out at 15 µg/mL (≈ 44.6 µM). Moreover, the 50% inhibitory concentration (IC50) in data set [2] was found to be 0.7 µg/mL (≈ 2.08 µM).
`CC(=O)Oc1ccc(/C=C/C(=O)O[C@@H]2C[C@]3(C=C[C@H]2O)OC(C)(C)OC3=O)cc1OC(C)=O` returned a CC100 with MT4 of over 100 µg/mL. Further, the EC50 in data set [1] is over 50 µg/mL. Further, the half-maximal inhibitory concentration (IC50) in data set [2] is 1.8 µg/mL (≈ 3.91 µM). The same molecule returned an IC100 in data set [3] of 50 µg/mL.
In turn, `CC(=O)Oc1ccc(/C=C/C(=O)O[C@@H]2C=C[C@@]3(C[C@H]2OC(=O)/C=C/c2ccc(OC(C)=O)c(OC(C)=O)c2)OC(C)(C)OC3=O)cc1OC(C)=O` had a CC100 with MT4 of over 6.25 µg/mL. Further, the EC50 in data set [1] was over 50 µg/mL. In addition, the half-maximal inhibitory concentration (IC50) in data set [2] is 6.3 µg/mL (≈ 8.92 µM).
For `CC[C@H]1OC(=O)[C@]2(C[C@@H](O)[C@H](O)[C@H](OC(=O)/C=C/c3ccc(O)c(O)c3)C2)O1` the same measures were over 12.5 µg/mL, 20 µg/mL (≈ 50.7 µM) and 1.1 µg/mL (≈ 2.79 µM).
For `CCCC1(CCC)OC(=O)[C@]2(C[C@@H](O)[C@H](O)[C@H](OC(=O)/C=C/c3ccc(O)c(O)c3)C2)O1` the same measures were over 25 µg/mL, 30 µg/mL (≈ 66.6 µM) and 2 µg/mL (≈ 4.44 µM).
`O=C(/C=C/c1ccc(O)c(O)c1)O[C@@H]1C[C@](O)(C(=O)O)C[C@@H](OC(=O)/C=C/c2ccc(O)c(O)c2)[C@H]1O` gave a CC100 in the data set on MT4 of over 50 µg/mL. In data set [1], the 50% effective concentration (EC50) came to 16 µg/mL (≈ 31 µM). In data set [2], the concentration for half-maximal inhibition (IC50) worked out at 2.3 µg/mL (≈ 4.45 µM). The IC100 in data set [3] came out at 12.5 µg/mL.
Consider `CC1(C)OC(=O)[C@@]2(C=C[C@@H](OC(=O)/C=C/c3ccc(O)c(O)c3)[C@H](OC(=O)/C=C/c3ccc(O)c(O)c3)C2)O1`, for which, in the data set on MT4, the CC100 was over 25 µg/mL. In addition, the EC50 in data set [1] was 20 µg/mL (≈ 37.1 µM). Also, the IC50 in data set [2] turned out to be 2 µg/mL (≈ 3.71 µM).
The corresponding values for `CCCCC1(CCCC)OC(=O)[C@]2(C[C@@H](O)[C@H](O)[C@H](OC(=O)/C=C/c3ccc(O)c(O)c3)C2)O1` are over 25 µg/mL, 22 µg/mL (≈ 46 µM) and 2 µg/mL (≈ 4.18 µM).
The corresponding values for `COC(=O)[C@@]1(O)C[C@@H](O)[C@H](O)[C@H](OC(=O)/C=C/c2ccc(O)c(O)c2)C1` are over 25 µg/mL, 20 µg/mL (≈ 54.3 µM) and 1.4 µg/mL (≈ 3.8 µM).
On to `CC1(C)OC(=O)[C@]2(C[C@@H](O)[C@H](O)[C@H](OC(=O)/C=C/c3ccc(O)c(O)c3)C2)O1`, for which the CC100 with MT4 is over 50 µg/mL. In addition, the concentration giving a half-maximal response (EC50) in data set [1] was found to be 8 µg/mL (≈ 20.3 µM). Further, the IC50 in data set [2] was 1.6 µg/mL (≈ 4.06 µM). In addition, in data set [3], the IC100 was 25 µg/mL.
The molecule `CC1(C)O[C@H]2C=C[C@@]3(C[C@H]2O1)OC(C)(C)OC3=O` had a CC100 with MT4 of over 100 µg/mL. Also, the EC50 in data set [1] was over 50 µg/mL. Besides, the IC50 in data set [2] amounted to 90 µg/mL (≈ 354 µM).
For `CC1(C)O[C@H]2[C@H](O)C[C@@]3(C[C@H]2O1)OC(C)(C)OC3=O` [QUINIC ACID BISACETONIDE] the same measures were over 100 µg/mL, over 50 µg/mL and over 100 µg/mL.
Turning to `CC1(C)OC(=O)[C@@]2(C=C[C@@H](OC(=O)/C=C/c3ccc(O)c(O)c3)[C@H](O)C2)O1`, the CC100 in the data set with MT4 is over 100 µg/mL. For the same molecule, in data set [1], the EC50 came out at 18 µg/mL (≈ 47.8 µM). In data set [2], the 50% inhibitory concentration (IC50) was found to be 1.3 µg/mL (≈ 3.45 µM). The IC100 in data set [3] is 50 µg/mL.
Take `CC(=O)Oc1ccc(/C=C/C(=O)O[C@@H]2C=C[C@@]3(C[C@H]2O)OC(C)(C)OC3=O)cc1OC(C)=O`: the EC50 in data set [1] is over 50 µg/mL. Further, the IC50 in data set [2] is 2.9 µg/mL (≈ 6.3 µM).
The molecule `O=C(/C=C/c1ccc(O)c(O)c1)O[C@@H]1C[C@](O)(C(=O)O)C=C[C@H]1O` gave a CC100 in the data set on MT4 of over 25 µg/mL. Also, the concentration giving a half-maximal response (EC50) in data set [1] worked out at 16 µg/mL (≈ 47.6 µM). Besides, the half-maximal inhibitory concentration (IC50) in data set [2] was found to be 0.5 µg/mL (≈ 1.49 µM).
For `CC[C@@H]1OC(=O)[C@]2(C[C@@H](O)[C@H](O)[C@H](OC(=O)/C=C/c3ccc(O)c(O)c3)C2)O1` the same measures were over 12.5 µg/mL, 19 µg/mL (≈ 48.2 µM) and 1 µg/mL (≈ 2.54 µM).
`CCC1(CC)OC(=O)[C@]2(C[C@@H](O)[C@H](O)[C@H](OC(=O)/C=C/c3ccc(O)c(O)c3)C2)O1`: the CC100 with MT4 was over 25 µg/mL. In addition, the half-maximal effective concentration (EC50) in data set [1] was 29 µg/mL (≈ 68.7 µM). Also, in data set [2], the IC50 amounted to 2 µg/mL (≈ 4.73 µM).
On to `CC1(C)OC(=O)[C@@]2(C=C[C@@H](O)[C@H](OC(=O)/C=C/c3ccc(O)c(O)c3)C2)O1`, for which the CC100 with MT4 was over 100 µg/mL. Besides, the concentration for a half-maximal effect (EC50) in data set [1] was 20 µg/mL (≈ 53.1 µM). Besides, in data set [2], the concentration for half-maximal inhibition (IC50) was 1.5 µg/mL (≈ 3.99 µM). In addition, the IC100 in data set [3] was found to be 50 µg/mL.
Take `CCCCCC1(CCCCC)OC(=O)[C@]2(C[C@@H](O)[C@H](O)[C@H](OC(=O)/C=C/c3ccc(O)c(O)c3)C2)O1`: the CC100 in the data set with MT4 was over 12.5 µg/mL. In addition, in data set [1], the EC50 was found to be 28 µg/mL (≈ 55.3 µM). Also, the IC50 in data set [2] came to 2.9 µg/mL (≈ 5.72 µM).
Consider `O=C(/C=C/c1ccc(O)c(O)c1)O[C@@H]1C[C@@](O)(C(=O)O)C[C@@H](O)[C@@H]1O`, for which the EC50 in data set [1] was found to be 17 µg/mL (≈ 48 µM). Besides, in data set [2], the IC50 is 1.5 µg/mL (≈ 4.23 µM).
